pEC50, pIC50: −log10 of the molar value.
Experiments:
[1] = biological target: T1, Serine/threonine-protein kinase Chk1 (Homo sapiens, UniProt O14757); assay: Inhibition of Chk1 by fluorescence assay
T1 sequence (O14757 whole entry): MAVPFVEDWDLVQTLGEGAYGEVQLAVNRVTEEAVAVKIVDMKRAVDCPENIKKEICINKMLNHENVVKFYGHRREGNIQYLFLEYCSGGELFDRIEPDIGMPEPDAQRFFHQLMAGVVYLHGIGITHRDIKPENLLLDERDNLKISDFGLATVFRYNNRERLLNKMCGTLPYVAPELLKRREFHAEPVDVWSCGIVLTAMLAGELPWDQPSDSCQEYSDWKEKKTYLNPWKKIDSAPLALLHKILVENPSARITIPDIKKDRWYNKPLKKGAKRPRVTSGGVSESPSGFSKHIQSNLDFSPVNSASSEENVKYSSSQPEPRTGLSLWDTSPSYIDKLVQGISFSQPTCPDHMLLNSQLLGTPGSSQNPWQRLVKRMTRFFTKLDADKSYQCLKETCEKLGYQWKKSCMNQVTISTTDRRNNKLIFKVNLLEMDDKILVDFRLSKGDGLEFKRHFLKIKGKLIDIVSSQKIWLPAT

[2] = system: NCI-H1299; assay: Inhibition of camptothecin-induced cell cycle arrest in NCI-H1299 cells after 8 hrs; assay type: functional, cell-based; settings: Homo sapiens, NCI-H1299, 8 h
Summary of the method: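 NCI-H1299 lung carcinoma cells held 16 h in camptothecin to arrest, then exposed to inhibitor a further 8 h. Escape into mitosis scored by mitosis-specific nucleolin phosphorylation, quantified with an antibody-coated bead-based assay.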

| pIC50 [1] | pEC50 [2] | Structure (SMILES) |
| --- | --- | --- |
| 5.86 | – | Cc1[nH]nc2c1c(=O)[nH]c1ccccc12 |
| 6.64 | – | Cc1ccc2[nH]c(=O)c3c(C)[nH]nc3c2c1 |
| 7.40 | 5.53 | Cc1[nH]nc2c1c(=O)[nH]c1ccc(Cl)cc12 |
| 5.15 | – | CC(=O)Nc1ccc2[nH]c(=O)c3c(C)[nH]nc3c2c1 |
| 8.49 | 7.08 | Cc1[nH]nc2c1c(=O)n(C[C@@H](F)CN)c1cc(C3CCCCC3)c(C3CCCCC3)cc21 |
| 5.83 | – | Cc1cccc2c1[nH]c(=O)c1c(C)[nH]nc12 |
| 5.70 | – | Cc1[nH]nc2c1c(=O)[nH]c1cc(Cl)ccc12 |
| 8.00 | < 5.00 | CCn1c(=O)c2c(C)[nH]nc2c2cc3c(cc21)CN(S(=O)(=O)CCN)CC3 |
| 6.07 | – | Cc1[nH]nc2c1c(OCCN)nc1ccc(Cl)cc12 |
| 7.22 | – | Cc1[nH]nc2c1c(NCCN)nc1ccc(Cl)cc12 |
| 6.66 | – | Cc1[nH]nc2c1c(NCCCN)nc1ccc(Cl)cc12 |
| 8.92 | 6.80 | Cc1[nH]nc2c1c(=O)n(CCCN)c1ccc(Cl)cc21 |
| 7.70 | 6.00 | Cc1[nH]nc2c1c(=O)n(CCCCN)c1ccc(Cl)cc21 |
| 4.54 | – | Cc1[nH]nc2c1c(=O)[nH]c1cccc(Cl)c12 |
| 7.54 | 6.15 | Cc1[nH]nc2c1c(=O)[nH]c1cc3ccccc3cc12 |
| 6.89 | 5.92 | Cc1[nH]nc2c1c(=O)[nH]c1cc3c(cc12)CCCC3 |
| 7.92 | < 5.00 | CCn1c(=O)c2c(C)[nH]nc2c2cc3c(cc21)CN(C(=O)NCCN)CC3 |
| 8.51 | 7.19 | Cc1[nH]nc2c1c(=O)n(C[C@H](F)CN)c1cc(C3CCCCC3)c(C3CCCCC3)cc21 |
| 7.24 | – | Cc1[nH]nc2c1c(=O)[nH]c1c(/C=C/CN)c(C3CCCCC3)c(C3CCCCC3)cc12 |
| 6.54 | – | Cc1[nH]nc2c1c(=O)[nH]c1c(CCCN)c(C3CCCCC3)c(C3CCCCC3)cc12 |
| 7.74 | < 5.00 | CCn1c(=O)c2c(C)[nH]nc2c2cc3c(cc21)CN(C(=O)CN)CC3 |
| 7.44 | 6.01 | Cc1[nH]nc2c1c(=O)n(CCN)c1ccc(Cl)cc21 |
| < 4.00 | – | Cc1[nH]nc2c1c(=O)[nH]c1cccc(C)c12 |
| 7.19 | 4.99 | Cc1[nH]nc2c1c(OCCCN)nc1ccc(Cl)cc12 |
